From ChEMBL document CHEMBL2163321 (J Med Chem, 2012)

What was measured:
[1] = target: Lysine-specific demethylase 6B (Homo sapiens, UniProt O15054); test: Inhibition of human KDM6B catalytic domain expressed in Escherichia coli using methyl lysine peptide substrate by AlphaScreen assay
Summary of the method: (§1)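 AlphaScreen read-out: immunodetection of the lysine methylation state of the biotinylated histone peptide product, captured on streptavidin and Protein A conjugated beads. Reactions were run in the linear range with 2OG near or below its Km.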

[2] = target: Hypoxia-inducible factor 1-alpha inhibitor (Homo sapiens, UniProt Q9NWT6); test: Inhibition of human FIH expressed in Escherichia coli by MALDI assay
Sequence of Hypoxia-inducible factor 1-alpha inhibitor (Q9NWT6 whole entry, the tested form may be a part): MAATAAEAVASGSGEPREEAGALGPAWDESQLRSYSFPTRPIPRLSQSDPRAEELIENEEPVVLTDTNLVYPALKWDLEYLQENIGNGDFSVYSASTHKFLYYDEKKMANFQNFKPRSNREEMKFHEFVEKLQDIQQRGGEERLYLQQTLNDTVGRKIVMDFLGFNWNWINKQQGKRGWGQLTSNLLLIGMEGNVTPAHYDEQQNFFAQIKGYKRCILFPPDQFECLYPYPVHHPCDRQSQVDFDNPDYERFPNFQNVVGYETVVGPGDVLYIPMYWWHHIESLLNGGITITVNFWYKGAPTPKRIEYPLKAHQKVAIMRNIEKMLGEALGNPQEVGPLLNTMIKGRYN

[3] = target: T1, Lysine-specific demethylase 7A (Homo sapiens, UniProt Q6ZMT4); test: Inhibition of human KDM7A catalytic domain expressed in Escherichia coli by MALDI assay
T1 sequence (Q6ZMT4 whole entry): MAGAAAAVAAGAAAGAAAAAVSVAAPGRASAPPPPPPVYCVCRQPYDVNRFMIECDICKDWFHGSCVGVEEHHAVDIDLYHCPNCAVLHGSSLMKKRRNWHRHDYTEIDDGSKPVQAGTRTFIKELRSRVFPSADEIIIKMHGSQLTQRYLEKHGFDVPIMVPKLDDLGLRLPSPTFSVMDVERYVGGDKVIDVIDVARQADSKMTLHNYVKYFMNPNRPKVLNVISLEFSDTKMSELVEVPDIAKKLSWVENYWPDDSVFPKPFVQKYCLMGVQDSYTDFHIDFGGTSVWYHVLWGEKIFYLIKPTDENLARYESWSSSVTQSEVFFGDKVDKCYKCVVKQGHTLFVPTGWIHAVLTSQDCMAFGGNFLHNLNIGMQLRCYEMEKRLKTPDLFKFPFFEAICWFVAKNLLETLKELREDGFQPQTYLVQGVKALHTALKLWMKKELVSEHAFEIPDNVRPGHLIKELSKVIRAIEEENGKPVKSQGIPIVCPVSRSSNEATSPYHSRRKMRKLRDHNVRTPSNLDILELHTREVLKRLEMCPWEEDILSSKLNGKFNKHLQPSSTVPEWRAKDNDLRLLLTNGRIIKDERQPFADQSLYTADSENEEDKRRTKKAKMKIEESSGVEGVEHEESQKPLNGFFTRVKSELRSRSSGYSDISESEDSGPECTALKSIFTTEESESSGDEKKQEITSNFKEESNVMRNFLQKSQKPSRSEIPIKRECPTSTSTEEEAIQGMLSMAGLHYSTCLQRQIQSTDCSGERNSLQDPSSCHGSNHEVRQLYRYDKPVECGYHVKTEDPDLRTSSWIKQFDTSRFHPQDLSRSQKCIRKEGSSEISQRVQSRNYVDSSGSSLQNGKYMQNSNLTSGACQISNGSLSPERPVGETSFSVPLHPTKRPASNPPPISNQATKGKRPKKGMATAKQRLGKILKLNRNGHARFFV

Egl nine homolog 1 = Egl nine homolog 1 (Homo sapiens, UniProt Q9GZT9); test: Inhibition of human PHD2 expressed in Escherichia coli by AlphaScreen assay
Sequence of Egl nine homolog 1 (Q9GZT9 whole entry, the tested form may be a part): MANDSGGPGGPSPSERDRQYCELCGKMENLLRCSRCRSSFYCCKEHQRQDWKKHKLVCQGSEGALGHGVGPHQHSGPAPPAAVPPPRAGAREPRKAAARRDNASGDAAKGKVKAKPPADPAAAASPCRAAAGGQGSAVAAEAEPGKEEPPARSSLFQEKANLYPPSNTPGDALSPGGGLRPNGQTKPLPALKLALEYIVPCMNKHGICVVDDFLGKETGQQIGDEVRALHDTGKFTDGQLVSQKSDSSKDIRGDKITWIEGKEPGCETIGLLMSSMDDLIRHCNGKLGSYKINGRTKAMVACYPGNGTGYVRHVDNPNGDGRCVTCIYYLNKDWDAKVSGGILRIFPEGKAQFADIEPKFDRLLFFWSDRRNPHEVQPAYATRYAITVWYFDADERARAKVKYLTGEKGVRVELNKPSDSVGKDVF

[4] = Inhibition of human KDM3A catalytic domain expressed in Sf9 cells methyl lysine peptide substrate by AlphaScreen assay
Summary of the method: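 AlphaScreen activity assay run within the linear range of the reaction. It immunodetects the lysine methylation state of a biotin-conjugated histone peptide product, using Streptavidin- and Protein A-conjugated beads.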

[5] = target: Lysine-specific demethylase 5C (Homo sapiens, UniProt P41229); test: Inhibition of human KDM5C catalytic domain expressed in Sf9 cells using methyl lysine peptide substrate by AlphaScreen assay; summary of the method: as §1
Sequence of Lysine-specific demethylase 5C (P41229 whole entry, the tested form may be a part): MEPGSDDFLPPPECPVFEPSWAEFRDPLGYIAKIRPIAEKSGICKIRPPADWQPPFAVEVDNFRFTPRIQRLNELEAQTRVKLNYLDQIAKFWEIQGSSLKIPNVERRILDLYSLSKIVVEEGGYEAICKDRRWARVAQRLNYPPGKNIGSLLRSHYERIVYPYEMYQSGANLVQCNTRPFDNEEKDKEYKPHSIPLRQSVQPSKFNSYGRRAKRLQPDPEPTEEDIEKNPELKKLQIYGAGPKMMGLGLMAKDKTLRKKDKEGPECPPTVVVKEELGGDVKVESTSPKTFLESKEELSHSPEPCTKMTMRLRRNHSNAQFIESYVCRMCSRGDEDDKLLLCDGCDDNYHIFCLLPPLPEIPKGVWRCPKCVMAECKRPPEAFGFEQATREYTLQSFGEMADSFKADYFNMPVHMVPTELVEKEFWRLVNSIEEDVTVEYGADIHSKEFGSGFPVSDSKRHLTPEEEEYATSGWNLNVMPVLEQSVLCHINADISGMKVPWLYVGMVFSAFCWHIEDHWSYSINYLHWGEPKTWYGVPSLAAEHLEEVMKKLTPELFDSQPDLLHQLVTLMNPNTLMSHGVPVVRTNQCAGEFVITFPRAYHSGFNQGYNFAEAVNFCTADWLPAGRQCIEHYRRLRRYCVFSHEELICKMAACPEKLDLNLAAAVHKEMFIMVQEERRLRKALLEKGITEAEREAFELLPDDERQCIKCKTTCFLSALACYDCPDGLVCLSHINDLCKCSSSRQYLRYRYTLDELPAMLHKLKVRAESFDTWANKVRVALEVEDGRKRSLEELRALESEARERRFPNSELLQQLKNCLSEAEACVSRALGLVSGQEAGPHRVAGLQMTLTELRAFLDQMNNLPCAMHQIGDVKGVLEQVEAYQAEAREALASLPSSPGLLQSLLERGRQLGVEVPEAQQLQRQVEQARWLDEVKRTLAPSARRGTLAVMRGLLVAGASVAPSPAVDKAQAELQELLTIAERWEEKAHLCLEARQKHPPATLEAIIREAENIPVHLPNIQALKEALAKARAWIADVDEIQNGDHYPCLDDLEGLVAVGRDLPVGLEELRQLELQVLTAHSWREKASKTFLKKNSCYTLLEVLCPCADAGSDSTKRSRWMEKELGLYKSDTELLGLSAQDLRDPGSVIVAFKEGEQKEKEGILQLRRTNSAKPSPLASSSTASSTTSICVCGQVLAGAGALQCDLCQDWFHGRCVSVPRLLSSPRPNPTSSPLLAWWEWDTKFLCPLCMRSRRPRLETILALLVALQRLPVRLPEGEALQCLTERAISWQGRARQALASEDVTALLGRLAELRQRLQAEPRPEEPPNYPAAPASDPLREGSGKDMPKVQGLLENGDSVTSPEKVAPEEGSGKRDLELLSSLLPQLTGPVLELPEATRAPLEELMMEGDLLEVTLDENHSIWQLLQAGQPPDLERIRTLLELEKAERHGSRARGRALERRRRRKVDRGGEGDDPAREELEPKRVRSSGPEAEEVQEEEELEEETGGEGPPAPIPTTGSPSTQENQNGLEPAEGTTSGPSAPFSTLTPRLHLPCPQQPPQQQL

[6] = target: T2, Lysine-specific demethylase 4E (Homo sapiens, UniProt B2RXH2); test: Inhibition of human KDM4E expressed in Escherichia coli using methyl lysine peptide substrate by AlphaScreen assay; summary of the method: as §1
T2 sequence (B2RXH2 whole entry): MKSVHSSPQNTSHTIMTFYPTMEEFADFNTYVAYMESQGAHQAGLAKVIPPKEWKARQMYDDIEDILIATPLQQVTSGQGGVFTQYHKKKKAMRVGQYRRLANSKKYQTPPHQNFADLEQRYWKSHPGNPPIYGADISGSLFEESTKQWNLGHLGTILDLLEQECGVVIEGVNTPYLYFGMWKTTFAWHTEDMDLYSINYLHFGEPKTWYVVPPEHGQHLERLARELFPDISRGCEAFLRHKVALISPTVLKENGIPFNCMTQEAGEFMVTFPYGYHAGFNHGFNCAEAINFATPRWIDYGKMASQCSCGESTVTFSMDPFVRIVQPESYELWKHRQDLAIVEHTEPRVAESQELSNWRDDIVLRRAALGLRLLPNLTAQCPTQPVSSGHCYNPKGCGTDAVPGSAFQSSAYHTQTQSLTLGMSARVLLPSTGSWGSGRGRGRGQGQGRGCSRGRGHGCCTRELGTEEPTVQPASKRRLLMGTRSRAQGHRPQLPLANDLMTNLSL

[7] = target: T3, Gamma-butyrobetaine dioxygenase (Homo sapiens, UniProt O75936); test: Inhibition of human BBOX1 by fluorescence based assay
T3 sequence (O75936 whole entry): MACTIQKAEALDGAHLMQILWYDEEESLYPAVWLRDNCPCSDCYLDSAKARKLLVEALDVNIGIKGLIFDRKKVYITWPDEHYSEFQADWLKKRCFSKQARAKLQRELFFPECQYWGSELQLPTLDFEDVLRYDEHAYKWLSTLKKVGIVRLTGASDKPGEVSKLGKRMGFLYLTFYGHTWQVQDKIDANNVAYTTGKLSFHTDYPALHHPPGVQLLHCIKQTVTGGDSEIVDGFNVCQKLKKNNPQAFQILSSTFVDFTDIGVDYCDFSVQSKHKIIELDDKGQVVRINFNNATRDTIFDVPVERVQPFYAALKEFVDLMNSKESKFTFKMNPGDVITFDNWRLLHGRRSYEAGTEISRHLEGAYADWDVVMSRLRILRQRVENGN

[8] = target: Histone lysine demethylase PHF8 (Homo sapiens, UniProt Q9UPP1); test: Inhibition of human PHF8 expressed in Escherichia coli using methyl lysine peptide substrate by AlphaScreen assay
Sequence of Histone lysine demethylase PHF8 (Q9UPP1 whole entry): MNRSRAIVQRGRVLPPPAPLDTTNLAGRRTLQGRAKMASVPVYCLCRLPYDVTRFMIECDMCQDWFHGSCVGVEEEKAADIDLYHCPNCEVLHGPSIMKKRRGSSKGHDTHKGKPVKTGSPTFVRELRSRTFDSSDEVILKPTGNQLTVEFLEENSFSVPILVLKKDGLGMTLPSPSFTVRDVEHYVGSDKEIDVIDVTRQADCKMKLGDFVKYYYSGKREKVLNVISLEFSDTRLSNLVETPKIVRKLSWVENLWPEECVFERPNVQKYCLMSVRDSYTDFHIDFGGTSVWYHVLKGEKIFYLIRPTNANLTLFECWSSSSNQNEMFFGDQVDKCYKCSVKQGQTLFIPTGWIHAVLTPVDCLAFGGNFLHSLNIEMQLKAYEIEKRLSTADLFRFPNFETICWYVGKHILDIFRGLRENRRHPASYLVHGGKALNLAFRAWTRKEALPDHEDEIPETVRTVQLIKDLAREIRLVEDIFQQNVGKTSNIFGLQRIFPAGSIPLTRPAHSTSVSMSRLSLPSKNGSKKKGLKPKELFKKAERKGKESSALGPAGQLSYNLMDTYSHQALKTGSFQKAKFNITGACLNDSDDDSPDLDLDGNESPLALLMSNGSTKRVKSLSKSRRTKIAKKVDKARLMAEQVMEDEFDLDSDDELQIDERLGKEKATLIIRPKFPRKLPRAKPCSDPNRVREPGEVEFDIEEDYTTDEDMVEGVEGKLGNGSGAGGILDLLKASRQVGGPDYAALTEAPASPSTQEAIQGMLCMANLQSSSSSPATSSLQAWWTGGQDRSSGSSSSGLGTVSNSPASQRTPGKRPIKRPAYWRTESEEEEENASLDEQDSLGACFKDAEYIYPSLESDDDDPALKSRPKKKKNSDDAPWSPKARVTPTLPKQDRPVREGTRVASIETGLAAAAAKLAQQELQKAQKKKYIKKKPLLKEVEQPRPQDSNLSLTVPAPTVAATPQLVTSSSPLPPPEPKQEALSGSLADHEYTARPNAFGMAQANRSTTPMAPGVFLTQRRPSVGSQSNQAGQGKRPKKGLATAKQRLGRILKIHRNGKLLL

[9] = target: T4, Lysine-specific demethylase 2A (Homo sapiens, UniProt Q9Y2K7); test: Inhibition of human KDM2A expressed in Escherichia coli using methyl lysine peptide substrate by AlphaScreen assay
T4 sequence (Q9Y2K7 whole entry): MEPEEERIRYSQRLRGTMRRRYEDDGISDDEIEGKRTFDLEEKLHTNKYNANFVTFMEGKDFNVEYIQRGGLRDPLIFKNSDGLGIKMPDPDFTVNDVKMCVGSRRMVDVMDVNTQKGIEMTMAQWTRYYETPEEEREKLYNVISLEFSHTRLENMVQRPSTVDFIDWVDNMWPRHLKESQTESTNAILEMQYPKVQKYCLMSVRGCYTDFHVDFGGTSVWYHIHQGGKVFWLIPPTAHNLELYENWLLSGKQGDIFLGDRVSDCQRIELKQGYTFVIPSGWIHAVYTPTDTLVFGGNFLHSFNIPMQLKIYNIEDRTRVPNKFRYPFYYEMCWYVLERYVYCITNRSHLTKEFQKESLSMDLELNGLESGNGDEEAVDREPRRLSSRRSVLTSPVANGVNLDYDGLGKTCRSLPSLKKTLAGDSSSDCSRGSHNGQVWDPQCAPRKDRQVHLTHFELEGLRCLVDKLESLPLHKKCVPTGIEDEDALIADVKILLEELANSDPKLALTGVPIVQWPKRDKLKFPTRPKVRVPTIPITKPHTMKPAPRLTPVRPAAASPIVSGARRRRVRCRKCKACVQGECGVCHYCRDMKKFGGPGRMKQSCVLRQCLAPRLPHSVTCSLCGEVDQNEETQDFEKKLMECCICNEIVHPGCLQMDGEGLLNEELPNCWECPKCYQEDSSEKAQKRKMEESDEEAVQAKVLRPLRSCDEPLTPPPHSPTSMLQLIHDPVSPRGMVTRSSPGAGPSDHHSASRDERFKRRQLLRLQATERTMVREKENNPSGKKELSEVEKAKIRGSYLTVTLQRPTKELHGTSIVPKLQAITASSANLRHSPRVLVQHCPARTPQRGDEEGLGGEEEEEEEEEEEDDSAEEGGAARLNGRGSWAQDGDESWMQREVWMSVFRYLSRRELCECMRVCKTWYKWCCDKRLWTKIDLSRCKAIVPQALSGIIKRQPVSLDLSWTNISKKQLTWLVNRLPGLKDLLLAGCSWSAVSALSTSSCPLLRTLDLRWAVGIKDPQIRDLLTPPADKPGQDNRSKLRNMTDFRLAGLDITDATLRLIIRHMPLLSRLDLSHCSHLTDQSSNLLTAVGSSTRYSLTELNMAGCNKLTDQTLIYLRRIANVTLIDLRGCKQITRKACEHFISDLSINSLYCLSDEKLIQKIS

Sequence of Lysine-specific demethylase 6B (O15054 whole entry, the tested form may be a part): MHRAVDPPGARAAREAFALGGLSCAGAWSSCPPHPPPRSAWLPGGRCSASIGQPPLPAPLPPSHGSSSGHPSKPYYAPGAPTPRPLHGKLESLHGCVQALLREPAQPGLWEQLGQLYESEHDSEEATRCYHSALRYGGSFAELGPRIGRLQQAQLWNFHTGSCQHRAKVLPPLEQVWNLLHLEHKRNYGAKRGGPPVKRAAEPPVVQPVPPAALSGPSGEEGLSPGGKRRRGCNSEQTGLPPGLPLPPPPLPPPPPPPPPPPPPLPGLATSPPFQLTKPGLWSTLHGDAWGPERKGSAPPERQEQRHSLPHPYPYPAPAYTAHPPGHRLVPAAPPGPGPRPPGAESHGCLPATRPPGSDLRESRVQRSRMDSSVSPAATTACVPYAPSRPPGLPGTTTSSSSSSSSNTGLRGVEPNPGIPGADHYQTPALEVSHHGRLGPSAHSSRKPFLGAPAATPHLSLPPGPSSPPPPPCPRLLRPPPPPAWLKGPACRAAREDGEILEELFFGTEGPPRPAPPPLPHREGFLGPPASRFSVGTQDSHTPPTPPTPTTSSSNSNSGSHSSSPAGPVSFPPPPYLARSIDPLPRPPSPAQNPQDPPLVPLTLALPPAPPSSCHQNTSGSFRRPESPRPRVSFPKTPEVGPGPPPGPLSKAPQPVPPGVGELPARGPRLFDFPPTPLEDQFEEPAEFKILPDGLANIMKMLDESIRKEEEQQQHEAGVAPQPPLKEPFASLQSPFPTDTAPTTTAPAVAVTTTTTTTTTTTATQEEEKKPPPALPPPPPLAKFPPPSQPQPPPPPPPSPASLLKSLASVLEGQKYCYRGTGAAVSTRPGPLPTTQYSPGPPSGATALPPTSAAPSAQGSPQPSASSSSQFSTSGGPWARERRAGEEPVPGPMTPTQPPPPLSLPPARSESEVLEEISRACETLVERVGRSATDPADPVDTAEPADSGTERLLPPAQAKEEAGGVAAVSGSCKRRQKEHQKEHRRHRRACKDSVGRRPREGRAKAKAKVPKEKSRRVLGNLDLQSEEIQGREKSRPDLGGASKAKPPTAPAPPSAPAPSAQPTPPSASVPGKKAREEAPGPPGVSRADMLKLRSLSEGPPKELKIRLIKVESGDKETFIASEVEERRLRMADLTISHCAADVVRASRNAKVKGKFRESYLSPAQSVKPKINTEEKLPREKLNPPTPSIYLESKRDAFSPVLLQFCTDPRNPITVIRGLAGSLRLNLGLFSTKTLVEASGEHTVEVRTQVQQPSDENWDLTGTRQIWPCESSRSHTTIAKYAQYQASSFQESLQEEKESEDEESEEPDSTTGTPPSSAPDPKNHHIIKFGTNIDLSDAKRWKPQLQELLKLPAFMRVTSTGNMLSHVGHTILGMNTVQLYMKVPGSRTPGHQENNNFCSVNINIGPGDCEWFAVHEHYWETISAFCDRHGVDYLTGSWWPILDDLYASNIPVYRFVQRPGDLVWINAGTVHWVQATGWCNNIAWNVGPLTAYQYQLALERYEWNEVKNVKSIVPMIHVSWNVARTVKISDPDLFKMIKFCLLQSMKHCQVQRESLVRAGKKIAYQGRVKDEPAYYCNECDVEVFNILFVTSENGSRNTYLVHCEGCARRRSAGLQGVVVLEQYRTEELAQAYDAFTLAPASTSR

Structure (SMILES)	IC50 [1]	IC50 [2]	IC50 [3]	IC50 (Egl nine homolog 1)	IC50 [4]	IC50 [5]	IC50 [6]	IC50 [7]	IC50 [8]	IC50 [9]
CN(C)NC(=O)CCC(=O)O	> 100 µM	> 100 µM	2.1 µM	> 100 µM	127 µM	> 100 µM	> 100 µM	> 100 µM	–	–
C[N+](C)(C)NC(=O)CCC(=O)O	> 100 µM	> 100 µM	–	> 100 µM	> 100 µM	> 100 µM	> 100 µM	> 100 µM	35 µM	63 µM
CNNC(=O)CCC(=O)O	> 100 µM	> 100 µM	–	14.2 µM	> 100 µM	1.1 µM	4.3 µM	> 100 µM	3.4 µM	0.37 µM
NNC(=O)CCC(=O)O	> 100 µM	> 100 µM	–	> 100 µM	> 100 µM	0.48 µM	0.2 µM	> 100 µM	0.48 µM	0.25 µM
CN(C)N(C)C(=O)CCC(=O)O	> 100 µM	> 100 µM	–	> 100 µM	> 100 µM	> 100 µM	> 100 µM	> 100 µM	11.5 µM	3.7 µM
CC(C)NC(=O)CCC(=O)O	> 100 µM	> 100 µM	–	> 100 µM	> 100 µM	> 100 µM	> 100 µM	> 100 µM	> 100 µM	> 100 µM
CN(C)OC(=O)CCC(=O)O	41.7 µM	> 100 µM	–	6.3 µM	> 100 µM	42 µM	> 100 µM	> 100 µM	6.9 µM	9.1 µM
CN(C)NC(=O)CCC(=O)NN(C)C	> 100 µM	> 100 µM	–	> 100 µM	> 100 µM	> 100 µM	> 100 µM	> 100 µM	117 µM	> 100 µM
O=C(O)CCC(=O)NO	1.1 µM	> 100 µM	–	19.6 µM	3 µM	1.9 µM	0.4 µM	> 100 µM	1.7 µM	0.43 µM
CC(=O)CC(=O)CCC(=O)O [SUCCINYLACETONE]	16.5 µM	> 100 µM	–	> 100 µM	12.7 µM	4.5 µM	23.9 µM	> 100 µM	2.3 µM	0.57 µM
